Hits are enriched below; roughly 3% of the tested compounds scored in any of these assays.
UBC13 inh – inhibitors of human UBC13 polyubiquitin chain formation; inhibition, % at 20 µM; actives 0.47% (n = 330,000); P61088; TR-FRET; in the data active = inhibition above about 45%, passing the limit was not always enough
Target sequence (P61088 whole entry, looked up): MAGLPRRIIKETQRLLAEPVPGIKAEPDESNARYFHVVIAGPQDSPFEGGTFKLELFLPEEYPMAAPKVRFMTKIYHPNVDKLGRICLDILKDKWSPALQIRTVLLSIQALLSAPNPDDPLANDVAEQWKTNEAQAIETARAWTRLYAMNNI
Apaf-1 inh – blocks human Apaf-1 apoptosome activity; inhibition, % at 20 µM; reconstituted apoptosome caspase-3 activity, DEVD-Rh110 fluorescence; O14727; actives 0.71% (n = 330,000); active = inhibition of at least 40% at 20 µM
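Assay system – apoptosome proteins · Medium – Hepes buffer, pH 7.5 · Also added – cytochrome c with DEVD-Rh110 · Timing – 30 min compound preincubation, 50 min activation, room temperature · Detection – Rh110 fluorescence, excitation 480 nm, emission 540 nm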
MEKK2wt PB1 HTS – raises or lowers MEK5 binding to wildtype human MEKK2 PB1 domain; bead flow cytometry, Alexa488-MEK5 binding to MEKK2 WT; actives lie on both sides; binding response (% of control), % at 10 µM; actives 1.1% (n = 290,000); Q9Y2U5; in the data active = binding response below about 67% or above about 130%
MEKK3 PB1 HTS – raises or lowers MEK5 binding to the human MEKK3 PB1 domain; Q99759; bead-based flow cytometry, Alexa488-MEK5 binding to MEKK3; actives lie on both sides; 0 = blocked by unlabeled MEK5, 100 = vehicle; binding response (% of control), % at 10 µM; actives 1.4% (n = 290,000);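 active = binding response more than 3 SD above or below the average of its plate-row segment, actives on both sides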;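 also: Alexa488 bead fluorescence after subtracting the streptavidin-only scavenger bead signal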
MEKK2 mut-MEK5 – signal of MEK5 binding to mutant human MEKK2 PB1 domain; percent response, % at 10 µM; bead flow cytometry, Alexa488-MEK5 binding to MEKK2 mutant; actives 0.35% (n = 290,000); in the data active = percent response above about 24%, passing the limit was not always enough
UCH37 DUB inh – human UCH37 deubiquitinating enzyme inhibition. actives 0.33% (n = 330,000). purified proteasome/UCH37, Ub-AMC cleavage fluorescence. inhibition, % (no concentration beside the values). Q9Y5K5;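 active = mean inhibition over replicate wells above about 20%, limit read from the data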
Target sequence (Q9Y5K5 whole entry, looked up): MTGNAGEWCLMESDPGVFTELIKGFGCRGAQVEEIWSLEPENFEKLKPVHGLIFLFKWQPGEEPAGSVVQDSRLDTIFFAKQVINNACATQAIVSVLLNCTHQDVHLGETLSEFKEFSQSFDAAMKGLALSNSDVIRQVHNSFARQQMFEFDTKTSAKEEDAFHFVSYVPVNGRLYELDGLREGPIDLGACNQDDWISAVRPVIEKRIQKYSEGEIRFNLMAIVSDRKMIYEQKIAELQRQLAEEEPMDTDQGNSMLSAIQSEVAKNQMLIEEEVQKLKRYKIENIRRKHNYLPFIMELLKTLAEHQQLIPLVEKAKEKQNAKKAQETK
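assay system = human UCH37 enzyme supplied as purified proteasome complex | amount = proteasome at 0.15 nM in the dispensed enzyme solution | schedule = 30 min compound-proteasome preincubation then 25 min substrate reaction, room temperature | measured by = fluorescence, ex 355 nm, em 460 nm | benchmarks = no-proteasome wells (full inhibition) and compound-free wells (no inhibition)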
Large screens that a line does not name were inactive; [ ] = another dose, or the depositor's remark.

COc1cc(/C=N/NC(=O)c2ccc(NS(=O)(=O)c3cccs3)cc2)cc(OC)c1O	none (no result: MEKK2wt PB1 HTS, MEKK3 PB1 HTS, MEKK2 mut-MEK5, UCH37 DUB inh)
C#CCOCCOCCOCCNc1nc(N2CCN(C(=O)C(Cc3cc4ccccc4[nH]3)n3cc(C(N)Cc4ccc(O)cc4)nn3)CC2)nc(N2CCN(C(=O)C(Cc3cc4ccccc4[nH]3)n3cc(C(N)Cc4ccc(O)cc4)nn3)CC2)n1 (centres undefined)	MEKK2wt PB1 HTS 298, MEKK2 mut-MEK5 179 (no result: UBC13 inh, Apaf-1 inh, UCH37 DUB inh)
CSC(=NC#N)N1CCN(c2ccccn2)CC1	none (no result: UCH37 DUB inh)
CCOC(=O)C1CCN(C(=O)c2c(C)oc3c2C(=O)c2ccccc2C3=O)CC1	Apaf-1 inh 48
CCOc1ccc2nc(N3CCCC(C(=O)NCCCN4CC(C)CC(C)C4)C3)sc2c1 (centres undefined)	MEKK2wt PB1 HTS 142
CC(=O)c1cccc(N(CC(=O)NC2CCCCC2)C(=O)Cn2nnc(-c3ccccc3)n2)c1	none
Cc1[nH]n(-c2ccccc2)c(=O)c1Sc1ccc(Cl)cc1	none
Cc1onc(-c2ccccc2Cl)c1C(=O)Nc1ccc(S(=O)(=O)Nc2nccs2)cc1	UCH37 DUB inh 30
CC(=O)/C(N)=N/Nc1cccc(Cl)c1	MEKK2wt PB1 HTS 16
CCOCCn1c(CN2CCN(C)CC2)nc2c1c(=O)n(C)c(=O)n2C	MEKK2wt PB1 HTS 42[inhibitor], MEKK3 PB1 HTS 46[inhibitor]
OCc1cccc[n+]1CCc1ccccc1	none (no result: MEKK2wt PB1 HTS, MEKK3 PB1 HTS, MEKK2 mut-MEK5)
CCN(CC)c1ccc(Nc2nc(Cl)ncc2Br)cc1	none
COc1cc(C(=O)N2CCN(C(=O)COc3ccc4ccccc4c3)CC2)cc(OC)c1OC	UCH37 DUB inh 28
CC1(C)CC(=O)C2=C(C1)N(Cc1ccco1)C(=O)C2(NC(=O)c1cccnc1)C(F)(F)F (centres undefined)	MEKK3 PB1 HTS 56[inhibitor]
O=C1c2ccc3c4c(ccc(c24)C(=O)N1Cc1cccnc1)C(=O)N(Cc1cccnc1)C3=O	none (no result: UBC13 inh, Apaf-1 inh, UCH37 DUB inh)
Cc1cc(C)nc(NS(=O)(=O)c2ccccc2)n1	none
COc1ccc(NC(=O)Nc2nnc(C(C)(C)C)s2)cc1	MEKK2wt PB1 HTS -4.0
CCc1ccccc1NC(=O)CSc1nc2n[nH]c(C)c2c(=N)n1-c1ccc(OC)cc1	none (no result: UBC13 inh, Apaf-1 inh)
Cc1c(N(C)C(=O)c2ccco2)c(=O)n(-c2ccccc2)n1C	none
CC(=NNC(=O)CNC(=O)c1ccccc1F)c1ccco1	none (no result: UBC13 inh, Apaf-1 inh, MEKK2wt PB1 HTS, MEKK3 PB1 HTS, MEKK2 mut-MEK5)
Nc1ccc(S(=O)(=O)NNC(=O)C(=O)NNc2ccccn2)cc1	UBC13 inh 93.4 (no result: MEKK2wt PB1 HTS, MEKK3 PB1 HTS, MEKK2 mut-MEK5)
CCC(C)Nc1ccc(NC(C)CC)cc1 (centres undefined)	Apaf-1 inh 43 (no result: MEKK2wt PB1 HTS, MEKK3 PB1 HTS, MEKK2 mut-MEK5, UCH37 DUB inh)
C=C(C)COc1ccc(-c2n[nH]c(C)c2Oc2ccccc2OC)c(O)c1	UCH37 DUB inh 35
CCOC(=O)/C(C#N)=C/Nc1ccccc1NS(=O)(=O)c1cccc(C(C)=O)c1	UCH37 DUB inh 26
O=C(Nc1cc2cccc([N+](=O)[O-])c2oc1=O)c1cccs1	MEKK2wt PB1 HTS -8.0
O=C(CNC(=O)c1ccncc1)N/N=C/c1cccc([N+](=O)[O-])c1	none (no result: UCH37 DUB inh)
CC1=C(C(=O)OC(C)C)C(c2ccc(Cl)cc2)n2c(sc(=Cc3ccc(OCC(=O)O)cc3)c2=O)=N1 (centres undefined)	none (no result: UBC13 inh, Apaf-1 inh, MEKK2wt PB1 HTS, MEKK3 PB1 HTS, MEKK2 mut-MEK5)
COc1ccccc1-[n+]1c(C)cc(/C=C2\Sc3ccccc3N2C)cc1C	UCH37 DUB inh 20
COc1cccc(SCc2noc(C(=O)NCCN(C)C)c2C(=O)NCCN(C)C)c1	UCH37 DUB inh 32
CCOc1cc(C2C3=C(CCCC3=O)N(C)C3=C2C(=O)CCC3)cc(Cl)c1O	none
CCC(=O)Nc1ccc(C(=O)N/N=C/c2c(C)[nH]c3ccccc23)cc1	MEKK2wt PB1 HTS 35.0 (no result: UCH37 DUB inh)
O=C(Nc1ccc(OC(F)F)c(Cl)c1)C(c1ccccc1)c1ccccc1	MEKK3 PB1 HTS 147
O=C(Nc1ccccc1O)c1ccc(NC(=O)C2CC2)cc1	none
Cc1cc(C)n(CCCN2CCC(C(=O)Nc3cccc(-c4cccc(F)c4)c3)CC2)n1	MEKK2wt PB1 HTS 158, MEKK2 mut-MEK5 25
NC(=O)c1nsc(C(=O)N(c2ccccc2)C(C(=O)NCC2CCCO2)c2ccc(F)cc2)c1N (centres undefined)	none
CCOc1ccc2nc(N3CCCC(C(=O)NCCCN4CCCCC4)C3)sc2c1 (centres undefined)	none
NS(=O)(=O)c1ccc(N=Nc2c(=O)[nH]n3c(=O)c4c([nH]c23)CCCC4)cc1	UCH37 DUB inh 20.5
CN(C)CCCNS(=O)(=O)c1ccc(N2CCC(c3ccc(Cl)cc3)=N2)cc1	UBC13 inh 55, Apaf-1 inh 73, MEKK2wt PB1 HTS 162 (no result: UCH37 DUB inh)
O=C(NC1CCCC1)C(c1ccc(F)cc1)N(C(=O)c1csnn1)C1CCCC1 (centres undefined)	none
CON=C/C(C#N)=C/c1ccc(OC)cc1	none (no result: UBC13 inh, Apaf-1 inh, MEKK2wt PB1 HTS, MEKK3 PB1 HTS, MEKK2 mut-MEK5)
CCOC(=O)C1=C(COC(=O)c2ccc([N+](=O)[O-])o2)NC(=O)NC1C (centres undefined)	UCH37 DUB inh 21 (no result: MEKK2wt PB1 HTS, MEKK3 PB1 HTS, MEKK2 mut-MEK5)
CCCCNC(=O)c1c(CSc2ccc(Cl)cc2)noc1C(=O)NCCC	none (no result: MEKK2wt PB1 HTS, MEKK3 PB1 HTS, MEKK2 mut-MEK5)
N=C1/C(=C/c2ccc(-c3cccc(C(=O)O)c3)o2)C(=O)N=C2SC(CC(=O)N3CCOCC3)=NN12	UCH37 DUB inh 23.9
COCCn1c(N)c(C(=O)NCc2cccs2)c2nc3ccccc3nc21	Apaf-1 inh 95.2
O=c1c2ccccc2nc(CSc2nnnn2-c2ccccc2)n1-c1ccccc1Cl	none
Cc1ccc(C(=O)N/C(=C\c2cccc([N+](=O)[O-])c2)C(=O)Nc2cccc(C(=O)O)c2)cc1	none
COc1cccc(CCN2CCC(CNS(=O)(=O)c3cc(-c4cc(C)no4)ccc3C)CC2)c1	MEKK2wt PB1 HTS 140.0
COc1ccc(CCN(C)CC(O)COC(c2ccc(F)cc2)c2ccc(F)cc2)cc1OC (centres undefined)	MEKK2wt PB1 HTS 145 (no result: UBC13 inh, Apaf-1 inh)
Cc1ccc(NC(=O)CSc2nc(C)c(Cc3ccccc3)c(=O)[nH]2)cc1C	MEKK2wt PB1 HTS 26.0

From PubChem
